Laboratory results published in PubChem BioAssay.
Inconclusive results are not listed.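 Rule for the calls, unless noted: active = viability at or below 27.92% in each of two runs, the all-compound median minus 4 SD; inconclusive = no clear call, values can overlap the other calls; inactive = the rest.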

What was measured:
[1] = S. cerevisiae growth inhibition in permissive medium (OD615), pilot counter-assay for S. cerevisiae lifespan shortening project, permissive growth control (AID 705;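 active = growth inhibition above 25% in both replicates, a cutoff set 3 SD above the mean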); conditions: OD615, 24 h, at 10 µM, hits give high values
Summary of the method: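 System – S. cerevisiae with engineered DeaD lifespan system · Buffer or medium – SC raffinose/galactose permissive medium · Schedule – cells pre-grown 4 h, then 24 h compound exposure, 30 °C humidified · Technique – culture turbidity as optical density at 615 nm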

[2] = S. cerevisiae growth inhibition in restrictive medium, OD615, pilot screen, restrictive growth control, yeast lifespan reduction project (AID 706;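 active = growth inhibition above a set limit, 3 SD over mean compound inhibition, in both replicates, cut at about 43% in these data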;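 note: modified DeaD lifespan yeast strain shifted to restrictive glucose medium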); conditions: OD615, 48 h, at 10 µM, hits give high values
Summary of the method: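 Material: engineered S. cerevisiae DeaD strain / Medium: glucose-based CSMM-D restrictive medium / Compound: single dose of 10 µM compound final, 0.25% DMSO / Timing: 4 h pre-incubation, 48 h exposure at 30 °C / Technique: OD615 absorbance reading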

[3] = doxorubicin toxicity protection in MRP-1 cells – H69AR cells, CellTiter-Glo, duplicate, MRP-1 activator project, pilot screen (AID 807;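 active = viability increase at or above a cutoff of the median across tested compounds plus 3 SD, cut at about 8.5% in these data, passing the limit was not always enough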;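 note: compound pretreatment 18-22 h then 72 h combined with doxorubicin; 0% = doxorubicin alone and 100% = vehicle without doxorubicin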); conditions: H69AR viability with doxorubicin, CellTiter-Glo luminescence; at 10 µM; hits give high values
[4] = viability of HCT116 without oncogenic beta-catenin – human colon tumor cells, pilot screen (AID 823;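 active = cell viability at or below a set limit in both duplicate runs, the limit being the all-compound median minus 4 SD, cut at about 23% in these data, passing the limit was not always enough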;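 note: 0% = wells killed by 20 µM Hyamine and 100% = untreated DMSO cell wells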); conditions: HCT116 beta-catenin knockout viability, CellTiter-Glo, 60 h; at 10 µM; hits give low values
[5] = viability of PTEN-null HCT116 cells – cell-based, HCT116 clonal line, CellTiter-Glo, pilot screen (AID 824); conditions: HCT116 PTEN-deleted viability, 60 h, at 10 µM, hits give low values;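 note: 0% = 20 µM Hyamine control and 100% = vehicle cell control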
[6] = RAM pathway blockade in budding yeast – dse1pr::URA3 reporter, 5-FOA selection, pilot screen (AID 869;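 active = inhibition over a set limit, the all-compound mean plus 3 SD, in both replicate runs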;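 note: 0% = DMSO wells with no growth and 100% = 10 µM 1-NA-PP1 with full growth; RAM network block rescues cells from 5-FOA so hits raise OD615 growth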); conditions: S. cerevisiae dse1pr::URA3 5-FOA growth, OD615, 2 d; at 10 µM; hits give high values; strain carries analog-sensitive mutant Cbk1 kinase
[7] = RAM signaling pathway blockade in yeast – S. cerevisiae, Pdr1DBD-CYC8 efflux-inhibited sensitized strain, primary screen (AID 1298;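 active = RAM network inhibition above 8.4% in each of two replicates, 3 SD over the compound average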;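 note: 0% = DMSO untreated cells without growth and 100% = 10 µM 1-NA-PP1 full growth; higher means more yeast growth rescued from 5-FOA killing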); conditions: S. cerevisiae cbk1-as DSE1-URA3 strain, 5-FOA growth OD615, 2 d; at 50 µM; hits give high values

COc1ccccc1N1CCN(c2cc(=O)n(-c3ccc(Cl)cc3)c(=O)[nH]2)CC1
inactive: growth inhibition [1] -5.8% | growth inhibition [2] -7.77% | viability increase [3] -2.22% | viability [4] 84.4% | viability [5] 77.7% | inhibition [6] 1.07% | RAM network inhibition [7] 7.55%

CNC(=O)CN1C(=O)CSc2ncccc21
inactive: growth inhibition [1] 10.1% | growth inhibition [2] 2.23% | viability increase [3] -0.85% | viability [4] 101% | viability [5] 92.2% | inhibition [6] 1.78% | RAM network inhibition [7] -1.94%

O=C(COc1ccccc1)Nc1nnc(-c2ccccc2)o1
inactive: growth inhibition [1] -5.84% | growth inhibition [2] 4.22% | viability increase [3] 0.2% | viability [4] 104% | viability [5] 94.1% | inhibition [6] 1.29% | RAM network inhibition [7] -1.25%

Cc1ncc(CO)c2cc(S(=O)(=O)c3ccc(F)cc3)c(=O)oc12
inactive: growth inhibition [1] -11.8% | growth inhibition [2] -4.46% | viability increase [3] -0.48% | viability [4] 104% | viability [5] 96.7% | inhibition [6] 0.14% | RAM network inhibition [7] 1.42%

CC1CCCC(NC(=O)Cn2cc3c(n2)CCCCC3)C1C (stereo not drawn)
inactive: growth inhibition [1] -16% | growth inhibition [2] -6.99% | viability increase [3] 0.62% | viability [4] 95.7% | viability [5] 90.8% | inhibition [6] -0.355% | RAM network inhibition [7] 0.1%

COc1ccc(N(CC(=O)NCc2ccccc2OC)S(=O)(=O)c2c(C)nn(C)c2C)cc1
inactive: growth inhibition [1] -12.2% | growth inhibition [2] -16.1% | viability increase [3] -3.37% | viability [4] 99.6% | viability [5] 95.6% | inhibition [6] 0.135% | RAM network inhibition [7] 2.29%

CCOC(=O)N1CCN(CC(=O)Nc2cc(OCC)ccc2OCC)CC1
inactive: growth inhibition [1] -8.3% | growth inhibition [2] -19.7% | viability increase [3] -6.22% | viability [4] 91.2% | viability [5] 93.8% | inhibition [6] 2.08% | RAM network inhibition [7] 7.52%

CCOC(=O)C1CCN(c2c(N3CCN(Cc4ccccc4)CC3)c(=O)c2=O)CC1
inactive: growth inhibition [1] -4.1% | growth inhibition [2] -4.49% | viability increase [3] -0.78% | viability [4] 90.5% | viability [5] 86.3% | inhibition [6] 1.52% | RAM network inhibition [7] 6.15%

O=C1CCC(=O)N1c1ccc(CSc2nc3ccccc3[nH]2)cc1
inactive: growth inhibition [1] -4.96% | growth inhibition [2] -2.19% | viability increase [3] 0.79% | viability [4] 104% | viability [5] 92.9% | inhibition [6] 1.06% | RAM network inhibition [7] 2.24%

CCOC(=O)c1c2n(c3c(NCc4ccccc4)ncnc13)CCCC2
inactive: growth inhibition [1] -11.4% | growth inhibition [2] -10.9% | viability increase [3] -7.91% | viability [4] 83.6% | viability [5] 78.7% | inhibition [6] 1.23% | RAM network inhibition [7] 2.51%

COc1ccc(-c2nnc3ccc(SCC(=O)N4CCOCC4)nn23)cc1
inactive: growth inhibition [1] 3.68% | growth inhibition [2] 30.1% | viability increase [3] -2.73% | viability [4] 99.6% | viability [5] 105% | inhibition [6] 0.96% | RAM network inhibition [7] 0.73%

CSc1nc2c(c(=O)n1-c1ccc(F)cc1)SCC2
inactive: growth inhibition [1] -9.67% | growth inhibition [2] -24.3% | viability increase [3] -1.07% | viability [4] 102% | viability [5] 93.7% | inhibition [6] 2.19% | RAM network inhibition [7] 4.08%

CCCOC(=O)c1cccc(NC(=O)C(C)(C)C)c1
inactive: growth inhibition [1] -17.4% | growth inhibition [2] -14.3% | viability increase [3] 0.9% | viability [4] 98.7% | viability [5] 98.8% | inhibition [6] -0.725% | RAM network inhibition [7] 1.87%

COc1ccc(C(c2sc3nc(C)nn3c2O)N2CCC(C(N)=O)CC2)cc1OC (stereo not drawn)
inactive: growth inhibition [1] -11.7% | growth inhibition [2] -16.2% | viability increase [3] -0.96% | viability [4] 99.7% | viability [5] 96.2% | inhibition [6] 1.54% | RAM network inhibition [7] 3.49%

N#C/C(=C1/CCCCCN1)c1nnc2n1CCCCC2
inactive: growth inhibition [1] -8.48% | growth inhibition [2] 2.4% | viability increase [3] -1.1% | viability [4] 102% | viability [5] 101% | inhibition [6] 0.985% | RAM network inhibition [7] 3.24%

CCOC(=O)C(C)Sc1nnc(Cc2cc(=O)[nH]c(=O)[nH]2)n1-c1ccc(OCC)cc1 (stereo not drawn)
inactive: growth inhibition [1] 2.12% | growth inhibition [2] -6.84% | viability increase [3] -0.85% | viability [4] 109% | viability [5] 101% | inhibition [6] 0.75% | RAM network inhibition [7] 2.89%

CCCOC(=O)CSC1=C(C#N)C(c2ccccc2Cl)CC(=O)N1 (stereo not drawn)
inactive: growth inhibition [1] 1.49% | growth inhibition [2] -25.7% | viability increase [3] -1.57% | viability [4] 66.3% | viability [5] 75.5% | inhibition [6] 1.75% | RAM network inhibition [7] 2.16%

COc1ccccc1S(=O)Cc1ccc(C(=O)NC2CCCC2)o1 (stereo not drawn)
inactive: growth inhibition [1] 4.5% | growth inhibition [2] 4.6% | viability increase [3] -2.33% | viability [4] 107% | viability [5] 101% | inhibition [6] 0.395% | RAM network inhibition [7] 3.24%

COc1ccc(OC)c(CN2CCN(c3ccccc3OC)CC2)c1
inactive: growth inhibition [1] -7.27% | growth inhibition [2] -8.51% | viability increase [3] -0.4% | viability [4] 61.2% | viability [5] 71.6% | inhibition [6] 1.86% | RAM network inhibition [7] 5.18%

Cc1cc(C)n(CC(O)Cn2c3ccccc3c3ccccc32)c(=O)n1 (stereo not drawn)
inactive: growth inhibition [1] -7.41% | growth inhibition [2] -12.9% | viability increase [3] -2.44% | viability [4] 90% | viability [5] 91.5% | inhibition [6] 1.3% | RAM network inhibition [7] 5.3%

O=C(Nc1ccccc1Cl)N1CCN(c2ccccn2)CC1
inactive: growth inhibition [1] -6.09% | growth inhibition [2] -5.88% | viability increase [3] -0.46% | viability [4] 103% | viability [5] 109% | inhibition [6] 1.91% | RAM network inhibition [7] 4.61%

CCc1ccc(NC(=O)CSc2nnc(Cc3cccn3C)n2-c2ccc(F)cc2)cc1
inactive: growth inhibition [1] 4.25% | growth inhibition [2] 12.9% | viability increase [3] -5.81% | viability [4] 77.2% | viability [5] 68.9% | inhibition [6] 0.05% | RAM network inhibition [7] 7.15%

COc1cccc(N2CCN(C(=O)c3ccc4nc(N5CCCCC5)sc4c3)CC2)c1
inactive: growth inhibition [1] -4.55% | growth inhibition [2] 3.63% | viability increase [3] 0.85% | viability [4] 89.1% | viability [5] 79.2% | inhibition [6] 0.805% | RAM network inhibition [7] 6.67%

Cc1ccc(-c2nn3c(C)nnc3s2)cc1NC(=O)c1ccco1
inactive: growth inhibition [1] 3.94% | growth inhibition [2] 25.2% | viability increase [3] -5.34% | viability [4] 113% | viability [5] 103% | inhibition [6] 2.53% | RAM network inhibition [7] 1.06%
